# Test results as given in ChEMBL document CHEMBL3352408, “Karwinaphthopyranones from the fruits of Karwinskia parvifolia and their cytotoxic activities” (J Nat Prod, 2014).
# Key:
# A549 = assay: Cytotoxicity against human A549 cells after 72 hrs by MTT assay; format: functional, cell-based; settings: A549, 72 h
# Method in brief: (§1)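 MTT read-out of cell viability, with etoposide as positive control. Cell origins: A549, human lung carcinoma; HeLa, cervical cancer; ZR-7530, breast cancer; HCT-15, colon cancer; U373, brain cancer; Hep G2, liver cancer. Potency reported as half-maximal growth inhibitory concentration (IC50).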
# HeLa = assay: Cytotoxicity against human HeLa cells after 72 hrs by MTT assay; format: functional, cell-based; method in brief: as §1
# [1] = Cytotoxicity against human ZR-7530 cells after 72 hrs by MTT assay; format: functional, cell-based; settings: ZR-75-30, 72 h; method in brief: as §1
# [2] = Cytotoxicity against human HCT15 cells after 72 hrs by MTT assay; format: functional, cell-based; settings: HCT-15, 72 h; method in brief: as §1
# [3] = Cytotoxicity against human U373 cells after 72 hrs by MTT assay; format: functional, cell-based, U-373MG ATCC; settings: U373 MG; method in brief: as §1
# HepG2 = assay: Cytotoxicity against human HepG2 cells after 72 hrs by MTT assay; format: functional, cell-based; settings: HepG2, 72 h; method in brief: as §1
Compound,IC50 (A549) [µM],IC50 (HeLa) [µM],IC50 [1] [µM],IC50 [2] [µM],IC50 [3] [µM],IC50 (HepG2) [µM]
COc1cccc2c1C(=O)C1=C(C[C@H](C)O[C@@H]1C)C2(OC)c1ccc2cc3c(c(O)c2c1O)C(=O)C[C@@](C)(O)C3 (stereo partly specified),> 10,> 10,5.5,4.6,> 10,4.6
COc1cc(OC)c2c(O)c(C(C)=O)c(C)cc2c1,> 10,> 10,> 10,> 10,> 10,9.6
C[C@@]1(O)CC(=O)c2c(cc3ccc(-c4c5c(c(O)c6c(O)cccc46)C(=O)C[C@@](C)(O)C5)c(O)c3c2O)C1,> 10,4.9,5.8,4.9,> 10,> 10
Cc1cc(O)c2c(c1)Cc1ccc(C3c4cccc(O)c4C(=O)c4c(O)cc(C)cc43)c(O)c1C2=O (stereo unspecified),> 10,> 10,9.6,> 10,> 10,> 10
COc1cc(C)cc2c1C(=O)c1c(O)cccc1C2=O,> 10,> 10,> 10,> 10,> 10,9.3
COc1cc([C@@H]2c3cc4c(cc3[C@@H](O[C@@H]3O[C@@H]5CO[C@@H](C)O[C@H]5[C@H](O)[C@H]3O)[C@H]3COC(=O)[C@H]23)OCO4)cc(OC)c1O [ETOPOSIDE],9.3,3.4,2.5,4.6,8.5,3.6
